Measured values reported in ChEMBL document CHEMBL4014347, “Targeting Mycolic Acid Transport by Indole-2-carboxamides for the Treatment of Mycobacterium abscessus Infections” (J Med Chem, 2017).
≈ marks a conversion by molar mass, not a printed value.

How the values were obtained:
[1] = test system: Mycobacteroides abscessus; experiment: Antibacterial activity against CF patient derived Mycobacterium abscessus subsp. massiliense isolate 107 smooth variant after 3 to 5 days by two fold serial dilution method; assay type: functional
Method in brief: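 Broth microdilution in cation-adjusted Mueller−Hinton broth per CLSI; inoculum 5 × 10^6 CFU/mL of exponential-phase bacteria; two-fold serial dilutions, solvent-only wells as control; 30 °C for 3−5 days; MIC read visually and confirmed by absorbance at 560 nm; triplicate on three independent occasions.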

[2] = Permeability of the compound at 25 uM at pH 7.4 after 4 hrs by LC-MS based PAMPA; assay type: physicochemical; settings: read-out: permeability
Method in brief: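 PAMPA: 25 μM compound in aqueous buffer at pH 7.4 or 5.0 (pH adjusted with NaOH) in donor plate, triplicate; acceptor membrane coated with GIT-0 lipid, acceptor sink buffer; 4 h at 25 ± 2 °C; donor and acceptor solutions analysed by LC-MS (UPLC).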

Compound: O=C(NC1CCCCCC1)c1cc2c(Cl)cc(Cl)cc2[nH]1
- MIC [1]: 0.25 µg/mL (≈ 0.769 µM)
- Papp at 4 h, 25 µM [2]: 0.2 ×10⁻⁶ cm/s
